Assay results pooled from the literature.
Protocols differ between the studies behind these lines.
Action: inhibitor
CDK5 with p25: Cyclin-dependent kinase 5, with p25 (CDK5, Homo sapiens, UniProt Q00535)
CDK5 with p35: Cyclin-dependent kinase 5, with p35 (CDK5, Homo sapiens, UniProt Q00535)

| Compound | target | test | test system | setting | inhibition [%] |
| --- | --- | --- | --- | --- | --- |
| CCOc1cc(-c2nncn2C)ccc1Nc1ncc2cc(C)nc(NCC(C)(C)C)c2n1 | CDK5 with p25 | enzyme activity, FRET | – | 1 µM | 49 |
| COc1cc2ncnc(Nc3ccc(Oc4ccccc4)cc3C)c2cc1OC | CDK5 with p35 | enzyme activity | – | 1 µM | 7 |
| Cc1ccc(-n2nc(C(C)(C)C)cc2NC(=O)Nc2ccc(OCCN3CCOCC3)c3ccccc23)cc1 | CDK5 with p25 | enzyme activity | – | 10 µM | 1 |
| Cc1ccc(Nc2nccc(N(C)c3ccc4c(C)n(C)nc4c3)n2)cc1S(N)(=O)=O | CDK5 with p25 | enzyme activity | – | 10 µM | 44 |
| COc1cc(-c2cc(-c3ccc(N4CCNCC4)cc3)cnc2C)cc(OC)c1OC | CDK5 with p25 | enzyme activity | – | 1 µM | 3 |
| CC[C@H](C)[C@H](NC(=O)[C@H](CCC(N)=O)NC(=O)[C@H](CC(C)C)NC(=O)[C@H](CCSC)NC(=O)[C@H](CCCCN)NC(=O)[C@H](CO)NC(=O)[C@H](CO)NC(=O)[C@H](CCSC)NC(=O)[C@H](CC(C)C)NC(=O)[C@H](CC(N)=O)NC(=O)[C@@H](NC(=O)[C@@H](NC(=O)[C@H](CO)NC(=O)[C@H](CC(C)C)NC(=O)[C@H](CS)NC(=O)[C@H](CCCNC(=N)N)NC(=O)[C@H](CC(=O)O)NC(=O)[C@H](Cc1c[nH]c2ccccc12)NC(=O)[C@H](Cc1ccccc1)NC(=O)[C@H](C)NC(=O)[C@H](CCC(=O)O)NC(=O)[C@@H](N)CCCCN)C(C)C)[C@@H](C)CC)C(=O)N[C@@H](CC(N)=O)C(=O)N[C@@H](C)C(=O)O | CDK5 with p25 | enzyme activity, radiometric | – | 250 µM | 59 |
| CN(C)C1CCN(CC#Cc2nn(C3CCCC3)c3nc(NCc4ccccc4)ncc23)C1 (centres unmarked) | CDK5 with p25 | enzyme activity, FRET | – | 0.1 µM | 1 |
| CNCc1ccc(-c2cc(-c3nc(-c4ccc(S(=O)(=O)C(C)C)cc4)cnc3N)on2)cc1 | CDK5 with p35 | enzyme activity | – | 0.4 µM | 0 |
| CCN1CCN(Cc2ccc(NC(=O)c3ccc(C)c(Oc4ccnc5[nH]ccc45)c3)cc2C(F)(F)F)CC1 | Cyclin-dependent kinase 5 (CDK5, Homo sapiens, UniProt Q00535) | target engagement in cells, chemoproteomics | Huh-7 | 1 µM | -88.8 |
| COc1cc2ncnc(Nc3ccc(Oc4ccccc4)c(C)c3C)c2cc1OC | CDK5 with p25 | enzyme activity | – | 1 µM | 3 |
| CN1CC(Oc2cnc(C#N)cc2-c2ccn3nc(NC(=O)C4CC4)cc3c2)C1 | CDK5 with p25 | enzyme activity | – | 1 µM | 4 |
